Data: ChEMBL document CHEMBL4020820, “Insights into the Impact of a Membrane-Anchoring Moiety on the Biological Activities of Bivalent Compounds As Potential Neuroprotectants for Alzheimer's Disease” (J Med Chem, 2018)
pEC50: −log10 of the molar value. Calls of active or inactive are those of the source. The rule behind the calls is not given here.

Key:
Brain [1] = experiment: Effect on oxidative phosphorylation efficiency in C57BL/6 mouse brain mitochondria assessed as respiratory control ratio at 3.3 uM using succinate as substrate (reference value: 2.3 +/- 0.2); format: ADME
Lipid bilayer [2] = experiment: Binding affinity to DPPC membrane assessed as appearance of disordered membrane structure at […] at 25 degC by SAXD analysis
How it was run: (§1)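 DPPC (2 mg) with compound at 10:1 lipid:compound molar ratio, hydrated in 100 mM NaCl, 25 mM Hepes pH 7.4, vortexed at 55 °C to form multilamellar vesicles. Small- and wide-angle X-ray diffraction at 25 and 50 °C; 10 min equilibration, 10 min exposure; d-spacings and chain packing read from reflections.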

Lipid bilayer [3] = experiment: Binding affinity to DPPC membrane assessed as phase separation in membrane structure at […] at 50 degC by SAXD analysis; how it was run: as §1
Brain [4] = experiment: Effect on oxidative phosphorylation efficiency in C57BL/6 mouse brain mitochondria assessed as ADP/O ratio at 3.3 uM using succinate as substrate (reference value: 1.3 +/- 0.2); format: ADME
Lipid bilayer [5] = experiment: Binding affinity to DPPC membrane assessed as change in enthalpy by differential scanning calorimetry (reference value: 8.7 kcal/mol)
How it was run: (§2)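 Multilamellar DPPC vesicles (2 mg lipid) with compound at various lipid:compound molar ratios (40:1 up to 5:1) in 100 mM NaCl, 25 mM Hepes pH 7.4, made by vortexing at 55 °C. Samples degassed 10 min, buffer as reference. DSC scans 10–60 °C at 60 °C/h. Traces normalized to DPPC content. Onset (Tc), completion temperature and enthalpy taken from thermograms.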

[6] = Neuroprotective activity against tetracycline removal-induced cytotoxicity in human MC65 cells assessed as increase in cell viability after 72 hrs by MTT assay; format: functional, cell-based; details: MC65, 72 h
How it was run: (§3)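 MC65 cells kept in DMEM/10% FBS with 1 µg/mL tetracycline and G418. Cells washed twice with PBS, seeded in Opti-MEM at 4×10^4/well without tetracycline, given compound (0.3 µM, alone or in combination), 72 h at 37 °C. MTT added for 4 h, formazan dissolved in DMSO, A570 read. Viability as % of +TC controls; six replicates, ≥3 independent runs.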

Brain [7] = experiment: Effect on oxidative phosphorylation efficiency in C57BL/6 mouse brain mitochondria assessed as respiratory control ratio using glutamate at 3.3 uM (reference value: 3.8 +/- 0.5); format: ADME
Brain [8] = experiment: Effect on oxidative phosphorylation efficiency in C57BL/6 mouse brain mitochondria assessed as ADP/O ratio at 3.3 uM using glutamate (reference value: 2.3 +/- 0.3); format: ADME
Lipid bilayer [9] = experiment: Binding affinity to DPPC membrane assessed as appearance of disordered membrane structure at […] at 25 degC by WAXD analysis; details: in the assay text read “SAXD analysis” for “WAXD analysis”; how it was run: as §1
Lipid bilayer [10] = experiment: Binding affinity to DPPC membrane assessed as shift in onset of transition temperature at 40:1 […] molar ratio by differential scanning calorimetry; how it was run: as §2
Lipid bilayer [11] = experiment: Binding affinity to DPPC membrane assessed as increase in membrane thickness at […] at 50 degC by SAXD analysis; how it was run: as §1
Lipid bilayer [12] = experiment: Binding affinity to DPPC membrane assessed as phase transition completion temperature at 5:1 […] molar ratio by differential scanning calorimetry (reference value: 43.1 degC); how it was run: as §2
N2a = experiment: Neuroprotective activity in mouse N2A cells assessed as increase in neurite outgrowth at 0.3 uM after 48 hrs by fluorescent microscopic method; format: functional, cell-based
How it was run: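 N2a cells seeded at 1×10^4/well in MEM with 0.5% FBS plus compound (0.3 µM) for 48 h. Neurite outgrowth stain, then fluorescence imaging at 10× (20 images per well). Average neurite length quantified; mean ± SEM, n=3.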

MC65 = experiment: Neuroprotective activity against tetracycline removal-induced cytotoxicity in human MC65 cells assessed as increase in cell viability at 0.3 uM after 72 hrs by MTT assay; format: functional, cell-based; how it was run: as §3
[13] = Effect on electron transport chain mitochondrial complex-1 activity in C57BL/6 mouse brain mitochondria assessed as change in rate of NADH consumption at 3.3 uM in presence of antimycin A/decylubiquinone by spectrophotometry; format: ADME
How it was run: (§4)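 Frozen-thawed C57BL/6 mouse brain mitochondria solubilized in 5% cholate (pH 7.2), diluted in KME buffer (100 mM KCl, 50 mM MOPS, 1 mM EGTA), treated with compound at 3.3 µM. Complex I: NADH consumption at 340 nm with 100 µM antimycin A, 1 mM decylubiquinone, 150 µM NADH, 40 µg/mL protein, ± 7.5 µM rotenone. Complex IV taken after background subtraction. Mean ± SEM, n=4.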

Brain [14] = experiment: Effect on oxidative phosphorylation efficiency in C57BL/6 mouse brain mitochondria assessed as change in state 4 respiratory rate of succinate at 3.3 uM; format: ADME
Cortical neurone = experiment: Neuroprotective activity in E17 rat primary cortical neurons assessed as increase in neurite outgrowth after 4 days by DAPI-staining based assay; format: functional, cell-based
How it was run: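 Rat E17 cortical neurons on poly-D-lysine coverslips (2×10^4/well) in neurobasal/B27/Glutamax, treated with DMSO or compound from DIV1. Fixed at DIV5 in 4% PFA; neurites immunostained for beta III tubulin, nuclei with DAPI.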

Brain [15] = experiment: Effect on oxidative phosphorylation efficiency in C57BL/6 mouse brain mitochondria assessed as change in state 3 respiratory rate of succinate at 3.3 uM; format: ADME
[16] = Effect on electron transport chain mitochondrial complex-2 activity in C57BL/6 mouse brain mitochondria assessed as change in rate of oxidation of DCPIP at 3.3 uM using succinate as substrate in presence of decylubiquinone by spectrophotometry; format: ADME; how it was run: as §4
[17] = Effect on electron transport chain mitochondrial complex-4 activity in C57BL/6 mouse brain mitochondria assessed as change in first-order rate of consumption of reduced cytochrome C at 3.3 uM measured over 7.5 mins by spectrophotometry; format: ADME; details: 0.125 h; how it was run: as §4
Brain [18] = experiment: Effect on oxidative phosphorylation efficiency in C57BL/6 mouse brain mitochondria assessed as change in state 3 respiratory rate of glutamate at 3.3 uM relative to control; format: ADME
[19] = Effect on electron transport chain mitochondrial complex-3 activity in C57BL/6 mouse brain mitochondria assessed as change in initial rate of reduction of cytochrome C at 3.3 uM in presence of decylubiquinone by spectrophotometry; format: ADME; how it was run: as §4
Brain [20] = experiment: Effect on oxidative phosphorylation efficiency in C57BL/6 mouse brain mitochondria assessed as decrease in ADP-stimulated respiratory rate of glutamate at 3.3 uM; format: ADME

SMILES | Ratio (Brain [1]) | Activity (Lipid bilayer [2]) | Ratio (Brain [4]) | deltaH (Lipid bilayer [5]) | pEC50 [6] | Ratio (Brain [7]) | Ratio (Brain [8]) | Activity (Lipid bilayer [9]) | Activity (Lipid bilayer [10]) | Activity (N2a) | also measured
COc1cc(/C=C/C(=O)/C(Cc2cn(CCNC(=O)COCC(=O)NCCCCO[C@H]3CC[C@@]4(C)C(=CC[C@H]5[C@@H]6CC[C@H]([C@H](C)CCCC(C)C)[C@@]6(C)CC[C@@H]54)C3)nn2)=C(O)/C=C/c2ccc(O)c(OC)c2)ccc1O | 2.4 | Active | 1.2 | 3 to 5 kcal/mol | 6.53 | 4.4 | 2.4 | Active | Active |  | Activity (Lipid bilayer [3]): Active
COc1cc(/C=C/C(=O)/C(Cc2cn(CCNC(=O)COCC(=O)NCCCCN[C@H]3CC[C@@]4(C)C(=CC[C@H]5[C@@H]6CC[C@H]([C@H](C)CCCC(C)C)[C@@]6(C)CC[C@@H]54)C3)nn2)=C(O)/C=C/c2ccc(O)c(OC)c2)ccc1O | 2.6 | Active | 1.1 | 3 to 5 kcal/mol | 7.25 | 3.9 | 2.4 | Active | Active |  | Activity (Lipid bilayer [11]): Active; T (Lipid bilayer [12]): 42.4 °C
COc1cc(/C=C/C(=O)/C(Cc2cn(CCCCCCNC(=O)COCC(=O)NCCCCO[C@H]3CC[C@@]4(C)C(=CC[C@H]5[C@@H]6CC[C@H]([C@H](C)CCCC(C)C)[C@@]6(C)CC[C@@H]54)C3)nn2)=C(O)/C=C/c2ccc(O)c(OC)c2)ccc1O |  |  |  |  | 5.73 |  |  |  |  |  | 
CCCCNC(=O)COCC(=O)NCCn1cc(C/C(C(=O)/C=C/c2ccc(O)c(OC)c2)=C(O)\C=C\c2ccc(O)c(OC)c2)nn1 | 1.2 |  |  |  |  |  |  |  |  | inactive | Activity (MC65): inactive
COc1cc(/C=C/C(=O)/C(Cc2cn(CCNC(=O)COCC(=O)NCCCCO[C@H]3CC[C@@]4(C)C(=CC[C@H]5[C@@H]6C[C@@H]7O[C@]8(CC[C@@H](C)CO8)[C@@H](C)[C@@H]7[C@@]6(C)CC[C@@H]54)C3)nn2)=C(O)/C=C/c2ccc(O)c(OC)c2)ccc1O | 2.1 | Active | 1.1 | 3 to 5 kcal/mol | 8.08 | 3.9 | 2.3 | Active | Active | Active | Activity [13]: Not Active; Activity (Brain [14]): Non-Toxic; Activity (Lipid bilayer [3]): Active; Activity (Cortical neurone): Active; Activity (Brain [15]): Non-Toxic; Activity [16]: Not Active; Activity [17]: Not Active; Activity (Brain [18]): 11.5%; Activity [19]: Not Active; T (Lipid bilayer [12]): 42.4 °C; Activity (Brain [20]): Toxic
COc1cc(/C=C/C(=O)/C(Cc2cn(CCCCCCNC(=O)COCC(=O)NCCCCO[C@H]3CC[C@@]4(C)C(=CC[C@H]5[C@@H]6C[C@@H]7O[C@]8(CC[C@@H](C)CO8)[C@@H](C)[C@@H]7[C@@]6(C)CC[C@@H]54)C3)nn2)=C(O)/C=C/c2ccc(O)c(OC)c2)ccc1O |  |  |  |  | 7.52 |  |  |  |  | Active | Activity (Cortical neurone): Active
COc1cc(/C=C/C(=O)/C(Cc2cn(CCCCCCNC(=O)COCC(=O)NCCCCN[C@H]3CC[C@@]4(C)C(=CC[C@H]5[C@@H]6CC[C@H]([C@H](C)CCCC(C)C)[C@@]6(C)CC[C@@H]54)C3)nn2)=C(O)/C=C/c2ccc(O)c(OC)c2)ccc1O |  |  |  |  | 6.67 |  |  |  |  |  | 
